Bioassay records as filed in PubChem.
Apaf-1 inh: inhibitors of human Apaf-1 apoptosome; O14727; reconstituted apoptosome caspase-3 activity, DEVD-Rh110 fluorescence; inhibition, % at 20 µM; 0.71% of 330,000 active; AID 489030; active = inhibition of at least 40% at 20 µM;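 also: plate controls were DMSO wells for no effect and DEVD-CHO caspase inhibitor wells for full effect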
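Material: biochemical Apaf-1 apoptosome reconstitution. Medium: Hepes buffer, pH 7.5. Also added: cytochrome c activation, bis-DEVD rhodamine 110 substrate. Timing: 30 min compound preincubation, 50 min activation, room temperature. Measured by: rhodamine 110 fluorescence at Ex 480/Em 540 nm.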
UBC13 inh: human UBC13 polyubiquitination inhibition | AID 485273 | 0.47% of 330,000 active | inhibition, % at 20 µM | UBC13 polyubiquitin chain formation, TR-FRET; in the data active = inhibition above about 45%, passing the limit was not always enough
Target sequence (P61088 whole entry, looked up): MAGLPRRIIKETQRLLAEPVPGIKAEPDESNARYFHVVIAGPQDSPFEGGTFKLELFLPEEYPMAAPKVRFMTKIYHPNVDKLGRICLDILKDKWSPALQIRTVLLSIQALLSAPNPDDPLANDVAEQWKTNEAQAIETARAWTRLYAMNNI
PREPL inhibitor: inhibitors of human prolyl oligopeptidase-like enzyme PREPL | Q4J6C6 | recombinant PREPL, fluorescence polarization activity-based probe | inhibition, % at 5.96 µM | 0.68% of 320,000 active; in the data active = inhibition above about 43%;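 also: 0% = enzyme with DMSO and 100% = wells lacking enzyme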
EBNA-1 inh: blocks EBNA-1 binding to DNA; inhibition, % at 14.8 µM; EBNA-1 DNA binding, fluorescence polarization; AID 1950; 0.34% of 300,000 active; in the data active = inhibition above about 28%
ZTA DNA inh: counter-screen for EBNA-1 inhibitors: inhibitors of Epstein-Barr virus ZTA; P03206; ZTA-DNA binding, fluorescence polarization; inhibition, % at 11 µM; 0.15% of 320,000 active; AID 2234; in the data active = inhibition above about 33%
Target sequence (P03206 whole entry, looked up): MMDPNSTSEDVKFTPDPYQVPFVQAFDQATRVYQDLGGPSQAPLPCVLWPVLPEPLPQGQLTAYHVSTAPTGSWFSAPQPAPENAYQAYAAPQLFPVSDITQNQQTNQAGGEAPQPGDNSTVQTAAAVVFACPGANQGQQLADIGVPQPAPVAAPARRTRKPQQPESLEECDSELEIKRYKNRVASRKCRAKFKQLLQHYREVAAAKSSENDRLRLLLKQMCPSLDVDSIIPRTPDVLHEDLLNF
Apaf-1 inh conf: confirmation of Apaf-1 inhibitors | reconstituted apoptosome, caspase-3 DEVD-Rh110 fluorescence | 25% of 1,800 active | inhibition, % at 20 µM | shares compounds with Apaf-1 inh;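 active = mean inhibition of at least 40% at 20 µM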;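 also: plate controls were DMSO wells for no effect and DEVD-CHO caspase inhibitor control wells for full effect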
Rh110 interf inh: counter-screen for Apaf-1 inhibitors: fluorescence interference; shares compounds with Apaf-1 inh; Rh110 fluorescence interference, quenched caspase reaction; activation (fluorescence interference), % at 20 µM; 1,800 tested, under 10 active;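 active = signal rise of 40% or more at 20 µM, treated as a fluorescence artifact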
Apaf1 inh interf: Apaf-1 inhibitor counter-screen fluorescence artifact; shares compounds with Apaf-1 inh; fluorescence interference counterscreen, Apaf-1 assay format; IC50, µM; 460 tested, under 10 active; call rule not given here
Active calls of the source: *; nt = no result given. The list is not random: actives were taken first. Their share in the collection is about 1.7%.

SMILES	Apaf-1 inh	UBC13 inh	PREPL inhibitor	EBNA-1 inh	ZTA DNA inh	Apaf-1 inh conf	Rh110 interf inh	others
COc1cc2c3c(c1OC)Oc1ccc(cc1)C[C@H]1c4c(cc(OC)c(OC)c4Oc4ccc(cc4)C[C@@H]3N(C)CC2)CCN1C	45*	15	32	nt	nt	15	-2
Nc1c(C(=O)OCc2ccccc2)c2nc3ccccc3nc2n1Cc1cccs1	86*	-24	19	15	3	23	18
CCCCOCCCn1c(N)c(C(=O)OC(C)COC)c2nc3ccccc3nc21 (centres undefined)	0	14	2	10	5	nt	nt
Fc1ccccc1CNC1CN2CCC1CC2 (centres undefined)	-23	13	0	5	12	nt	nt
COCCNC(=O)c1c(NC(=O)c2ccco2)n(Cc2ccccc2)c2nc3ccccc3nc12	53*	-1	6	-7	-8	18	10
Cc1[nH]n(-c2ccccc2)c(=O)c1C(c1ccc([N+](=O)[O-])cc1)c1c(C)[nH]n(-c2ccccc2)c1=O	79*	-49	10	-10	-20	30	10
O=C(CN1CC=C(c2ccccc2)CC1)NC(=O)NC1CCCCC1	-2	2	16	-6	-1	nt	nt
O=c1c2ccccc2[nH]c(=S)n1-c1ccc(Br)cc1	0	17	0	-5	6	nt	nt
CCc1c(C)nc(N)nc1N1N=C1SC	-4	6	4	15	11	nt	nt
COCCCn1c(N)c(C(=O)OC(C)COC)c2nc3ccccc3nc21 (centres undefined)	74*	-13	2	12	14	8	9
COCCCn1c(N)c(C(=O)Nc2ccccc2)c2nc3ccccc3nc21	51*	3	17	-5	6	25	9
O=[N+]([O-])c1ccc(NCc2ccc(Cl)cc2)c2ccncc12	79*	-29	35	-9	-14	12	-3
COCCCn1c(N)c(C(=O)NCc2ccco2)c2nc3ccccc3nc21	95*	-18	6	0	0	19	7
CCOC(=O)c1c(C)n(Cc2ccc3c(c2)OCO3)c2ccc(O)cc12	6	12	17	1	7	nt	nt
COCCNC(=O)c1c(N)n(Cc2ccco2)c2nc3ccccc3nc12	10	-15	13	5	3	nt	nt
CN(C)P(=O)(CCl)Nc1ccccc1 (centres undefined)	-9	-9	-3	8	-3	nt	nt
COc1cc2c3cc1Oc1c(OC)c(OC)cc4c1[C@H](Cc1ccc(cc1)Oc1cc(ccc1O)C[C@H]3N(C)CC2)N(C)CC4	8	24	36	nt	nt	nt	nt
CC(=O)N1N=C(c2cccnc2)CC1c1ccccc1O (centres undefined)	0	2	9	-5	14	nt	nt
O=[N+]([O-])c1ccc(NCc2ccccc2)c2nonc12	35	-442	38	-6	4	nt	nt
CCC(C)NC(=O)c1c(N)n(CCCOC)c2nc3ccccc3nc12 (centres undefined)	91*	-8	9	2	7	59*	9	Apaf1 inh interf=>100
NCCCC(=O)OC1N=C(c2ccccc2Cl)c2cc(Br)ccc2NC1=O (centres undefined)	-3	17	5	4	16	nt	nt
O=S1(=O)N(CCN2CC=C(c3c[nH]c4cc(F)ccc34)CC2)c2cccc3c2N1CCC3	51*	1	13	4	-17	15	-4
O=[N+]([O-])c1ccc(N2CCCNCC2)c2ncccc12	45*	-141	9	10	5	18	13
Clc1ccc(C(Cn2ccnc2)OCc2csc3c(Cl)cccc23)c(Cl)c1 (centres undefined)	40	44	30	11	22	nt	nt
COc1cccc(N=Nc2c(O)[nH]c(=S)[nH]c2=O)c1	-18	-93	-3	1	-5	nt	nt
